{
  "source": "paper PMC4178936",
  "about": "(The Journal of General Physiology, 2014)",
  "key": {"[1]": {"target": "T1, WT CFTR (Homo sapiens, UniProt P13569)", "T1 sequence (P13569 whole entry)": "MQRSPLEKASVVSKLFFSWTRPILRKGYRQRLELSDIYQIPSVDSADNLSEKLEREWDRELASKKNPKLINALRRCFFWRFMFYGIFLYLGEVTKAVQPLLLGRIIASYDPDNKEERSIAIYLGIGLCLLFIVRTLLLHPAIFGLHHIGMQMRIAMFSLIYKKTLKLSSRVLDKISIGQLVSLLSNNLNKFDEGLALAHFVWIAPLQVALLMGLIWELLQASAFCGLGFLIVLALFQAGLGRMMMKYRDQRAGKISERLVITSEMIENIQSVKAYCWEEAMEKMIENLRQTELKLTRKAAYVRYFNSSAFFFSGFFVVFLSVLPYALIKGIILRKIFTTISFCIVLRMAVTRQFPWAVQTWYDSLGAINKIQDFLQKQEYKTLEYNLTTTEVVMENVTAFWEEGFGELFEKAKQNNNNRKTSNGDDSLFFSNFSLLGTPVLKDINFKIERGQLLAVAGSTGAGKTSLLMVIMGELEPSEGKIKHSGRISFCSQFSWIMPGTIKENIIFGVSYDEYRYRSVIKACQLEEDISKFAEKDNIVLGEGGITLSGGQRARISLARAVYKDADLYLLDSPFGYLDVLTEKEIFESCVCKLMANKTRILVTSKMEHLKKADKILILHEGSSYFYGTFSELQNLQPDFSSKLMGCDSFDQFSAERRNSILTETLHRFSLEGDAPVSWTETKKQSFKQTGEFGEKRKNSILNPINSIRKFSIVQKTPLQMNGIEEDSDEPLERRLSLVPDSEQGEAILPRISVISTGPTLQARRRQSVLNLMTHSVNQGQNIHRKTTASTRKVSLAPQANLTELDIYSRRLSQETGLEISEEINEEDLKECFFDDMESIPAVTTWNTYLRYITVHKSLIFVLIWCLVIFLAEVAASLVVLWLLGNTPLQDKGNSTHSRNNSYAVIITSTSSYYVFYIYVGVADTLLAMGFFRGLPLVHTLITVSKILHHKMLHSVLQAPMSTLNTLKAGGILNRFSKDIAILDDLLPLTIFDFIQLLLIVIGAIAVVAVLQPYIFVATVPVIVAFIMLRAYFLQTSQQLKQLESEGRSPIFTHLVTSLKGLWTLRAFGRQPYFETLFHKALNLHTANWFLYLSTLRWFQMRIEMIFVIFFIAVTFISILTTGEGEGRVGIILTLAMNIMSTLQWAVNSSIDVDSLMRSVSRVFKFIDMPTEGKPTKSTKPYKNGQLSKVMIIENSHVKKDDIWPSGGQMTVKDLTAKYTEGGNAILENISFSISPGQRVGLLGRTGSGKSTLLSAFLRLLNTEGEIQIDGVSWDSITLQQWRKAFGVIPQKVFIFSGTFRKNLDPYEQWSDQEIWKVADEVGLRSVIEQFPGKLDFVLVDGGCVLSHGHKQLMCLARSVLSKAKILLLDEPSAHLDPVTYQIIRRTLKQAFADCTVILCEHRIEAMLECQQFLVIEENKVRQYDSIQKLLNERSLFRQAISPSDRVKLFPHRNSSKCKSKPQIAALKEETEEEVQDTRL", "experiment": "Steady-state macroscopic WT CFTR currents", "type": "biochemical"}, "[2]": {"target": "T1, WT CFTR", "experiment": "Macroscopic", "type": "biochemical", "procedure,_shortened": "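Human WT CFTR from cRNA (0.1–10 ng) was expressed in Xenopus oocytes; excised inside-out patches at 25°C, NMDG-Cl solutions, bath pH 7.1. Channels were prephosphorylated with 300 nM PKA catalytic subunit and gated in 2 mM MgATP ± test compound. Current decay after sudden ATP removal was fitted to a single exponential (rate = 1/τ), normalized to same-patch control and rescaled by pooled control mean. Mean ± SEM, n ≥ 5.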"}, "[3]": {"target": "T2, K1250A CFTR (Homo sapiens, UniProt P13569, K1250A)", "T2 sequence (P13569 whole entry K1250A, the tested form may be a part)": "as the sequence (P13569 whole entry) above, with K1250A counted along it", "experiment": "Macroscopic pore-block/permeation assay on locked-open K1250A CFTR currents", "type": "biochemical", "conditions": "for fractional current of locked-open K1250A CFTR: 210 µM NPPB, 32 mM 3NB, 20 mM 3PP", "procedure,_shortened": "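K1250A channels were locked open by removing 10 mM MgATP, in inside-out oocyte patches at 25°C, −80 and 60 mV. Test compounds were applied briefly alone or pairwise (head fragment 32 mM, tail fragment 20 mM, parent 210 µM). Tail stock 50 mM was titrated with sulfuric acid (~0.45 mol/mol), so sulfate 1–20 mM was tested separately. Fractional current = quasi-steady drug current ÷ mean pre/post current. Apparent KI came from dose–response fits.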"}, "[4]": {"test_system": "ΔF508 CFTR", "conditions": "in vitro, cited from earlier work"}, "[5]": {"target": "T1, WT CFTR", "experiment": "Single-channel steady-state kinetic analysis of WT CFTR", "type": "biochemical", "conditions": "20 mM 3PP, −80 mV", "procedure,_shortened": "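Steady-state WT CFTR gating was recorded after PKA prephosphorylation, in 2 mM ATP at −80 mV and 25°C. Patches held one active channel for the 32 mM head fragment, or one to four for the 20 mM tail fragment. Traces were filtered at 100 Hz (control, tail) or 50 Hz (head) and idealized by half-amplitude threshold. Events were fitted by maximum likelihood to a closed-open-blocked scheme (dead times 4 and 6 ms), yielding τb and τib.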"}, "[6]": {"target": "T2, K1250A CFTR", "experiment": "Macroscopic nonhydrolytic closing rate of K1250A CFTR after ATP removal", "type": "biochemical", "procedure,_shortened": "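Nonhydrolytic closure of K1250A CFTR was studied in inside-out oocyte patches at 25°C, with channels gating in 10 mM MgATP after PKA prephosphorylation. The rate was the inverse of a single-exponential fit to current decay after ATP removal, normalized to same-patch control. Parent-compound series was recorded at −40 mV, fragment series at −20 mV. Mean ± SEM of at least five.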"}, "[7]": {"target": "T2, K1250A CFTR", "experiment": "Steady-state versus locked-open K1250A CFTR currents", "type": "biochemical", "conditions": "32 mM 3NB, 20 mM 3PP; 10 mM ATP; −20 mV", "procedure,_shortened": "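K1250A CFTR was recorded at −20 mV in 10 mM ATP, 25°C. Head (32 mM) or tail (20 mM) fragment was applied for long periods to channels gating at steady state (I/Icontrol), and briefly to locked-open channels after ATP removal (i/icontrol). Po change = (I/Icontrol)/(i/icontrol).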"}, "[8]": {"target": "CFTR pore-binding site (Homo sapiens, UniProt P13569, K1250A)", "sequence (P13569 whole entry K1250A)": "as the sequence (P13569 whole entry) above, with K1250A counted along it", "experiment": "Estimated dissociation constants and free enthalpies of binding in the pore", "type": "biochemical", "conditions": "Kd(0) estimate for binding in the pore"}, "[9]": {"target": "CFTR gating site (Homo sapiens, UniProt P13569)", "sequence (P13569 whole entry)": "as the sequence (P13569 whole entry) above", "type": "biochemical", "procedure,_shortened": "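Gating-site Kd was taken as the apparent K1/2 for stimulation of WT CFTR open probability at −80 mV, from Hill fits to Po dose–response curves, with binding assumed voltage independent. ΔG°binding = kT·ln(Kd).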"}, "[10]": {"target": "T3, E1371S CFTR (Homo sapiens, UniProt P13569, E1371S)", "T3 sequence (P13569 whole entry E1371S)": "as the sequence (P13569 whole entry) above, with E1371S counted along it", "conditions": "read-out: apparent KI for pore block; −120 mV; ref Csanády and Töröcsik, 2014; cited from earlier work"}, "[11]": {"target": "T3, E1371S CFTR", "type": "biochemical", "conditions": "80 mM MOPS−; −120 mV", "procedure,_shortened": "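E1371S CFTR channels were locked open in inside-out oocyte patches at 25°C, phosphorylated by PKA or endogenously. After ATP removal, test compound was applied briefly with or without 80 mM MOPS− (MOPS solutions pH 7.2, ~50% ionized). Fractional current = quasi-steady current in drug ÷ mean of pre- and post-exposure currents. Apparent KI was taken from dose–response fits. Mean ± SEM, n ≥ 5.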"}},
  "note": "Where two headings read alike, the source gives them in different places.",
  "data": [
    {"smiles": "O=S(=O)(O)O", "note": "[sulfate]", "values": [
      {"measurement": "effect on WT CFTR open probability / gating", "setting": "[1]; 10 mM sulfate", "value": "little effect"},
      {"measurement": "effect on WT CFTR closing rate", "setting": "[2]; 10 mM sulfate", "value": "did not affect WT CFTR closing rate"},
      {"measurement": "effect on locked-open channel currents", "setting": "[3]; 60 mV", "value": "did not affect locked-open channel currents"},
      {"measurement": "sulfate concentration yielding maximal pore block", "setting": "[3]; −80 mV, anomalous dose dependence", "value": "~5", "unit": "mM"}
    ]},
    {"smiles": "CC(C)(C)c1cc(C(C)(C)C)c(NC(=O)c2c[nH]c3ccccc3c2=O)cc1O", "note": "[VX-770]", "values": [
      {"measurement": "stimulation of ΔF508 CFTR currents", "setting": "[4]; ref Kopeikin et al., 2014", "value": "10–20 fold"},
      {"measurement": "stimulation of ΔF508 CFTR currents", "setting": "[4]; ref Van Goor et al., 2009", "value": "~5", "unit": "fold"}
    ]},
    {"smiles": "NCCCc1ccccc1", "note": "[3PP, 3-phenylpropylamine]", "values": [
      {"measurement": "effect on unitary current amplitude", "setting": "[5]", "value": "little affected unitary current amplitude"},
      {"measurement": "effect on mean burst duration τb", "setting": "[5]; 32 mM 3NB, 2 mM ATP", "value": "prolonged τb"},
      {"measurement": "effect on mean interburst duration τib", "setting": "[5]; 32 mM 3NB, 2 mM ATP", "value": "did not affect τib"},
      {"measurement": "stimulation of single-channel Po", "setting": "[5]; 32 mM 3NB, 2 mM ATP", "value": "twofold"},
      {"measurement": "stimulation of open probability for WT CFTR", "setting": "[1]; high concentrations, −80 mV, macroscopic", "value": "two- to threefold"},
      {"measurement": "slowing of WT CFTR hydrolytic closing rate", "setting": "[2]; 20 mM 3PP-sulfate, −80 mV", "value": "~2.5", "unit": "fold"},
      {"measurement": "effects on unitary currents", "setting": "[3]; 20 mM 3PP-sulfate", "value": "~10", "unit": "%"},
      {"measurement": "fractional current of locked-open K1250A CFTR", "setting": "[3]; 60 mV", "value": "~1.11"},
      {"measurement": "EC50", "setting": "[3]; K1/2 for enhancement of locked-open K1250A current, 60 mV, tentative Hill fit", "value": "~10", "unit": "mM"},
      {"measurement": "enhancement of the rate of ion flow through locked-open K1250A channels", "setting": "[3]; positive voltages (60 mV), high 3PP concentrations", "value": "~10", "unit": "%"},
      {"measurement": "fractional current of locked-open K1250A CFTR", "setting": "[3]; −80 mV", "value": "~0.91"},
      {"measurement": "acceleration of K1250A closing rate", "setting": "[6]; 20 mM 3PP, −20 mV", "value": "~20", "unit": "%"},
      {"measurement": "effect on Po of K1250A CFTR", "setting": "[7]", "value": "no change in Po"},
      {"measurement": "Kd", "setting": "[8]; assuming z = 0.1", "value": 12.6, "unit": "mM"},
      {"measurement": "Kd", "setting": "[8]; assuming z = 0.2", "value": 16, "unit": "mM"},
      {"measurement": "Kd", "setting": "[8]; assuming z = 0.5", "value": 32, "unit": "mM"},
      {"measurement": "Kd", "setting": "[9]", "value": 6, "unit": "mM"}
    ]},
    {"smiles": "O=S(=O)(O)CCCN1CCOCC1", "note": "[MOPS^−, reference compound]", "values": [
      {"measurement": "effect on WT CFTR closing rate", "setting": "[2]; 80 mM MOPS−, −120 mV", "value": "little affected"},
      {"measurement": "effect on K1250A closing rate", "setting": "[6]; 80 mM MOPS−, −40 mV", "value": "neither affected K1250A closing rate"},
      {"measurement": "Ki", "setting": "[10]", "value": 8.3, "unit": "mM"},
      {"measurement": "reduction of macroscopic current through locked-open E1371S channels", "setting": "[11]", "value": "~90", "unit": "%"}
    ]}
  ]
}
